According to PMC8263925 (The Journal of General Physiology, 2021):
Positions count from the first letter of the chain named.

Assays:
Hv1 WT [1] = biological target: T1, Hv1 WT (Homo sapiens, UniProt Q96D96); assay: Inside-out patch, pulsed application of inhibitor to the closed channel; assay type: cell-based; conditions: for channel inhibition under pulsed conditions: 100 µM pulses
T1 sequence (Q96D96 1-273): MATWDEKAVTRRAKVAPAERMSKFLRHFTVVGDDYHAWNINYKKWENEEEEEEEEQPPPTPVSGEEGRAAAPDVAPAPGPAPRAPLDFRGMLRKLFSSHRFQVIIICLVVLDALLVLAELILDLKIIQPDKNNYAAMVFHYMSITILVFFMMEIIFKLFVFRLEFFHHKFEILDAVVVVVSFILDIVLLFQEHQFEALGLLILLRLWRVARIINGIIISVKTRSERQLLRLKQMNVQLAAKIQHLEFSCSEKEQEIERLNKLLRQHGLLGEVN
Outline: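 WT channel, inside-out oocyte patches, pH 6.0. Test compound (100 µM) applied in 3 s pulses while the membrane was held closed at −40 mV, or at 0 mV or −80 mV. Current read after each pulse with a step to +120 mV. Control pulses of a reference Hv1 inhibitor given first to confirm complete washout between depolarizations.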

Hv1 F150A = biological target: T2, Hv1 F150A (Homo sapiens, UniProt Q96D96, F150A); assay: Inside-out patch time course of inhibition, mutant channel; assay type: cell-based; conditions: 0.1 µM, SEM, n = 5
T2 sequence (Q96D96 1-273 F150A): T1 sequence (Q96D96 1-273) with F150A

Hv1 S181A = assay: Inside-out patch time course of inhibition, mutant channel; assay type: cell-based, human; conditions: 50 µM
Outline: (§1)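 Xenopus oocytes injected with mutant-channel mRNA 1–3 d earlier, kept at 18°C in ND96. Inside-out patches at 22 ± 1°C in symmetric Mes/TEA solutions, pH 6.0. Held at −40 mV and pulsed to +120 mV at relative depolarization time 0.2 (3 s/15 s). 50 µM perfused into bath. End-pulse current leak- and rundown-corrected. Decay fitted double-exponentially (τfast, τslow, cfast, cslow); washout recovery single-exponentially (τoff).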

Hv1 E153C = biological target: T3, Hv1 E153C (Homo sapiens, UniProt Q96D96, E153C); assay: as above; assay type: cell-based
T3 sequence (Q96D96 1-273 E153C): T1 sequence (Q96D96 1-273) with E153C
Outline: as §1

Hv1 F156A = biological target: T4, Hv1 F156A (Homo sapiens, UniProt Q96D96, F156A); assay: as above; assay type: cell-based; conditions: 50 µM
T4 sequence (Q96D96 1-273 F156A): T1 sequence (Q96D96 1-273) with F156A
Outline: as §1

Hv1 D185A = biological target: T5, Hv1 D185A (Homo sapiens, UniProt Q96D96, D185A); assay: as above; assay type: cell-based; conditions: 50 µM
T5 sequence (Q96D96 1-273 D185A): T1 sequence (Q96D96 1-273) with D185A
Outline: as §1

Hv1 W207Y = biological target: T6, Hv1 W207Y (Homo sapiens, UniProt Q96D96, W207Y); assay: as above; assay type: cell-based; conditions: 50 µM
T6 sequence (Q96D96 1-273 W207Y): T1 sequence (Q96D96 1-273) with W207Y
Outline: as §1

Hv1 R208K = biological target: T7, Hv1 R208K (Homo sapiens, UniProt Q96D96, R208K); assay: as above; assay type: cell-based; conditions: 50 µM; fast component not resolved from slow component
T7 sequence (Q96D96 1-273 R208K): T1 sequence (Q96D96 1-273) with R208K
Outline: as §1

Hv1 WT [2] = biological target: T1, Hv1 WT; assay: Kinetic simulation of HIF-mediated inhibition, four-state model S; conditions: room temperature, closed VSD

τ of current decay under pulsed application (Hv1 WT [1]; 100 μM for 3 s pulses, membrane at −40 mV during application, single-exponential): 46 ± 4 s | channel inhibition under pulsed conditions (Hv1 WT [1]; membrane held at 0 mV): 55 ± 3% | channel inhibition under pulsed conditions (Hv1 WT [1]; membrane held at −80 mV): 33 ± 4% | ratio between the peak current and the current at the end of the depolarization step in the presence of the inhibitor (Hv1 F150A): 2.5 ± 0.5 | total extent of inhibition vs WT (Hv1 E153C; 50 µM): did not decrease | relative contribution of the slow component, cslow / (cfast + cslow) (Hv1 E153C; 50 μM, RDT = 0.2): 0.80 | τoff, recovery from inhibition (Hv1 E153C; after 50 µM, RDT = 0.2): 294 ± 57 s | effect of mutation on inhibition (Hv1 F156A): did not result in any significant change | effect of mutation on extent or time course of inhibition (Hv1 D185A): did not appreciably affect | reduction of the extent of inhibition vs WT (Hv1 W207Y): 38% | τslow (Hv1 W207Y): > 200 s | extent of inhibition compared with WT (Hv1 R208K): slightly increased | energy barriers to cross in and out of site 2 (Hv1 WT [2]): ~20 kcal/mol
SMILES: Cc1[nH]c(N)nc1CCC(=O)c1cc(F)cc(F)c1 [HIF, 3-(2-amino-5-methyl-1H-imidazol-4-yl)-1-(3,5-difluorophenyl)propan-1-one]
higher inhibition vs WT (Hv1 S181A): 7% | reduction in τslow vs WT (Hv1 S181A): 26%
